# Rows were chosen to be rich in hits. Some 0.3% of all compounds tested hit in one or more screens of this group.
# Ab BasE inh = BasE siderophore enzyme inhibitors, primary screen, biochemical, Acinetobacter baumannii ATCC 17978, fluorescence polarization; purified BasE, fluorescence polarization binding displacement; AID 485350, 2010; inhibition, % (concentration not given with the values); 0.1% of 84,000 active; in the data active = inhibition above about 25%, passing the limit was not always enough
# KSHV LANA nucl = inhibitors of KSHV LANA-nucleosome binding, primary screen, biochemical, fluorescence polarization, FITC-LANA1-23, chicken nucleosomes; z-score (no concentration beside the values); FITC-LANA1-23 / chicken nucleosome fluorescence polarization; active compounds read low; 0.3% of 51,000 active;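 active = both repeat wells score below -2 in polarization z-score versus plate sample wells, excluding overly bright wells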
#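 Assay system: purified chicken nucleosomes with FITC-labelled LANA N-terminal peptide (1-23) / Probe or stimulus: 50 nM FITC-LANA1-23 probe / Compound dosing: pin-transferred compound, 100 nL / Times: compound with peptide–nucleosome mix 10–45 min at room temperature / Technique: fluorescence polarization, 480 nm excitation, 535 nm parallel and perpendicular emission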
# Numbers stand for hits; n = inactive; x = no result given; ! = not active in a repeat.
SMILES,Ab BasE inh,KSHV LANA nucl
Cn1c(=O)c2c(SCC(=O)Nc3ccccc3C(F)(F)F)ccnc2n(C)c1=O,n,-2.13
O=c1c(-c2ccc(Oc3ccccc3)cc2)[n+]([O-])c2ccccc2n1O,n,n
N#CCCn1c(SCC(=O)Nc2cccc3ccccc23)nc2ccccc21,n,x
C1CCCN(c2nc3nonc3nc2N2CCCCCC2)CC1,n,n
CC1=C(C(=O)Nn2cnc3cccc(F)c3c2=N)Sc2ccccc2N1,35.6,x
COC(=O)c1c(C)nn(C(=O)c2ccc(Cl)cc2)c1-c1snnc1C,n,n
COC(=O)C1=C(CNc2ccc(I)cc2)NC(=O)NC1c1cc(C)ccc1C (stereo not given),n,n
CC(C)c1nc(NCc2ccccc2)c(C#N)c2c1CCCC2,n,n
CC(C)C(c1nnnn1C1CCCC1)N(Cc1ccc(Cl)cc1)CC1CCCO1 (stereo not given),n,n
N#Cc1c(NCc2ccccc2)ncc2c1Nc1ccccc1C2,n,-3.26
Cc1ccnc(SCC(=O)c2ccc(Br)cc2)n1,43.7,n
CCCC(C)C(=O)Nc1ccc(-c2nc3ccccc3o2)cc1 (stereo not given),n,-2.25
Cc1ccc(C)c(S(=O)(=O)c2n[nH]n3c2nc(=O)c2sccc23)c1,n,n
CC(C)C(=O)Nc1cccc(-c2nc3ccccc3o2)c1,n,n
C=CCN1C(=O)NC(=O)/C(=C\c2cn(Cc3ccccc3)c3ccccc23)C1=O,n,x
Oc1ccc(C2SCCS2)cc1,53.2,x
CCN(CC)C(=O)Cn1cc(/C=C2\C(=O)NC(=O)N(CC)C2=O)c2ccccc21,n,-2.71
CCCN(CCC)C(=O)c1noc2c1CC(C)CC2 (stereo not given),n,x
N#C/C(=C\c1ccc(N2CCCC2)o1)c1ccccc1,n,-5.41
O=C(NCn1c(=S)n(CNC(=O)c2cccnc2)c2ccccc21)c1cccnc1,n,x
O=C(Nn1cnc2c(cnn2-c2ccccc2)c1=O)c1ccccc1,n,-2.08
Cn1nc(-c2ccccc2)ccc1=O,n,n
O=c1ccc(-c2ccccc2)nn1Cc1ccncc1,76.6,n
Cc1ccnc(SCC(=O)c2cccs2)n1,60.5,x
O=C(O)c1ccc(C2SCCCS2)cc1,n,x
SMILES,Ab BasE inh,KSHV LANA nucl
O=C(O)c1ccccc1O,n,n
O=C(O)C1Nc2c(I)cccc2C2C=CCC12 (stereo not given),46.6,n
COc1ccc2oc(C(=O)OCc3cc(=O)n4c(C)csc4n3)c(C)c2c1,n,x
Cc1cc(C)c2c(-n3cccc3)c(C(=O)NC3=NCCS3)sc2n1,n,x
OCCN(CCO)c1nc(N2CCCCC2)c2nc(N(CCO)CCO)nc(N3CCCCC3)c2n1,36.5!,-2.3!
CCCOc1ccc(C2C3CN(CC)CC=C3C(C#N)=C(N)C2(C#N)C#N)cc1OC (stereo not given),n,n
COc1ccc(C2NCCc3c2[nH]c2ccc(OC)cc32)cc1 (stereo not given),n,n
CCOC(=O)c1cc(-c2ccc(N(CC)CC)cc2)no1,n,-4.77
CCn1c(=O)cc(OCC(=O)Nc2cccnc2)c2ccccc21,25.4,n
N=c1c2c(F)cccc2ncn1NC(=O)c1ccncc1,n,n
O=C(O)C1CC2CCC(C1)C21SCCS1 (stereo not given),n,x
CCCn1c(SCC(=O)Nc2ccccc2C(F)(F)F)nnc1-c1ccoc1C,n,n
Cc1cc2c(c(=O)[nH]1)C(c1ccncc1)C(C#N)=C(N)O2 (stereo not given),n,n
N#Cc1c(=O)n(O)c2ccccc2[n+]1[O-],n,-12.7
COc1cc(C(=O)CSc2nccc(C)n2)cc(OC)c1OC,n,x
CC(C)(C)c1ccccc1OCC(=O)O,n,n
COc1ccc(/C=N/NC(=O)c2c(-c3ccccc3)noc2C)c(O)c1,n,n
NN1C(=O)/C(=C/c2cccs2)SC1=S,n,n
CSc1scc2c1C(=O)CC(C)(C)C2,n,x
CC1CC(C)CN(S(=O)(=O)c2ccc(C(=O)NCc3ccccn3)cc2)C1 (stereo not given),n,x
COc1ccc(-c2csc(-n3[nH]c(C)c(C(c4ccc(Cl)cc4)C(C#N)C(N)=O)c3=O)n2)cc1 (stereo not given),34.9,n
S=c1[nH]nc(CCCOc2ccc(Cl)cc2Cl)o1,n,n
CCOC(=O)c1c(C)n(C)c2ccc(O)cc12,n,n
O=C(O)c1cccn2nnnc12,n,-2.27
Cc1ccc(-c2ccc(C#N)c(=O)n2CC(=O)N2CCNC(=O)C2(C)C)cc1,n,n
SMILES,Ab BasE inh,KSHV LANA nucl
Cc1ccc(C)n1-c1cc(Cl)ccc1C(=O)O,84.9,n
COC(=O)c1cc(-c2ccc(C)cc2)no1,n,n
CCCN1CC=C2C(C#N)=C(N)C(C#N)(C#N)C(c3ccc(F)cc3F)C2C1 (stereo not given),n,-4.5
Cc1cc2c3c([nH]c2cc1S(=O)(=O)N(Cc1ccco1)C1CCCCC1)CCCC3=O,n,n
COc1ccc(N/N=C(\C#N)C(=O)Nc2ccccc2C(=O)O)cc1Cl,79.6,x
O=C(O)CCc1ccc(-c2ccc(F)cc2)n1CC1CCCO1 (stereo not given),n,n
CCc1nc(SC)ncc1C(=O)NCCN1CCN(c2cccc(Cl)c2)CC1,n,n
CCOC(=O)c1c2ccc(O)cc2n2ccccc12,x,-6.99
c1cncc(-c2noc(-c3cc(C4CC4)[nH]n3)n2)c1,n,n
O=C(O)CCc1ccc(-c2ccc(F)cc2)n1CCC(=O)O,n,-2.12
CCn1c(=O)cc(OCC(=O)O)c2ccccc21,n,n
CC(=O)Nc1ccc(S(=O)(=O)NCC(=O)OC2CCOC2=O)cc1 (stereo not given),n,x
COC(=O)C1=C(N)Oc2cc(C)[nH]c(=O)c2C1c1ccccc1OC (stereo not given),43.1,n
Cc1ccc(NC(=O)/C(C#N)=N/Nc2ccc(C(=O)O)cc2)c(C)c1,n,x
Clc1cccc(C2C=C(c3ccccc3Cl)Nc3ncnn32)c1 (stereo not given),n,n
Cc1cc(=O)[nH]c(SCC(=O)c2cccs2)n1,n,x
Cn1ncc2c(NN3C(=O)CCC3=O)ncnc21,n,x
CC(C)(C)C1COC(CC2=NC(C(C)(C)C)CO2)=N1 (stereo not given),n,n
O=C(/C=C/c1ccccc1)Nn1cnc2c(cnn2-c2ccccc2)c1=O,n,n
CCC(Sc1nc2c(cc1C#N)CCCCC2)C(=O)Nc1cc(C)on1 (stereo not given),n,x
Clc1ccc(OCCCc2nc(-c3cccnc3)n[nH]2)c(Cl)c1,46.3,x
O=C(CSc1nccc(=O)[nH]1)C12CC3CC(CC(C3)C1)C2,n,x
N#C/C(=C\c1ccco1)C(N)=S,n,x
CC(=O)Oc1ccc(-c2nc3cc(Cl)ccc3o2)cc1,n,n
COC(=O)c1ccc([C@@H]2Nc3c(C)cccc3[C@@H]3C=CC[C@@H]32)cc1,n,x
SMILES,Ab BasE inh,KSHV LANA nucl
Cc1cc(NC(=O)COC(=O)Cc2ccsc2)no1,n,x
N#C/C(=C\c1ccc(-c2ccccc2)o1)c1ccccc1,n,n
CCCCC12CN3CCN(CC(C3)C1=N/N=C1\C3CN4CCN(C3)CC1(CCCC)C4)C2,n,n
COc1ccc(-c2cc(-c3ccco3)nn2-c2nc(-c3ccc(Cl)cc3)cs2)cc1,n,x
Cc1ccc(C)n1-c1cc(Cl)ccc1N1CCCCC1,n,x
CCOc1ccc(S(=O)(=O)N2CCN(C(=O)C3COc4ccccc4O3)CC2)cc1 (stereo not given),n,x
N#C/C(=C\C=C\c1ccco1)C(N)=S,33.2,n
